Measured values collected from several papers.
Target: Mitogen-activated protein kinase 3 (MAPK3, Homo sapiens, UniProt P27361)

O=C(Nc1cccnn1)N1CCC(=Cc2cccc(Oc3ccc(C(F)(F)F)cn3)c2)CC1 — remaining binding (cell-free assay; competition with immobilised ligand; 1 µM): 100%
COc1cc(Nc2cnc(C#N)c(O[C@H](C)CN(C)C)n2)ncc1-c1cnn(C)c1 — remaining activity (enzyme activity; inhibitor; radiometric; 10 µM): 71%
CNC(=O)c1cc(Oc2ccc(NC(=O)Nc3ccc(Cl)c(C(F)(F)F)c3)cc2)ccn1 — remaining signal (cell-free assay; 0.5 µM): 105%
Cn1c2c(c3ccccc31)C(C#N)C(C)(C)NC2=O (stereo not shown) — ΔTm (thermal stability; DSF; 10 µM): -0.4 °C
Cc1sc(C(=O)NC2COC2)cc1-n1cc(NC(=O)Nc2c(F)cccc2Cl)cn1 — remaining activity (enzyme activity; inhibitor; 10 µM): 107%
CCC(=O)N[C@@H]1CC[C@H](C(=O)N(C)c2ccc(-c3nc4ccccc4o3)cc2)C1 — remaining binding (cell-free assay; competition with immobilised ligand; 1 µM): 100%
CC(C)(C)c1nc2c(s1)c1nc(N)ncc1c1ccc(NS(=O)(=O)c3c(F)cccc3F)c(F)c12 — remaining activity (enzyme activity; inhibitor; radiometric; 1 µM): 84%
CC(C)(O)[C@H]1CC[C@H](Nc2ccc3ncc(-c4cccc(C(F)(F)F)c4)n3n2)CC1 — remaining activity (enzyme activity; inhibitor; 1 µM): 94%
Cc1nc(N2CC[C@@H](O)C2)ncc1-c1cc(C(F)(F)F)cc2[nH]ncc12 — remaining binding (binding; competition with immobilised ligand; 1 µM): 100%
CNc1cccc2cc(C(=O)Nc3ccc(C(=O)O)cc3)c(=O)[nH]c12 — inhibition (enzyme activity; inhibitor; 10 µM): 1.9%
COc1cc(/C=C/C(=O)CC(=O)/C=C/c2ccc(O)c(OC)c2)ccc1O — activity vs control (enzyme activity; inhibitor; 1 µM): 94%
Cc1c[nH]c2nccc(Oc3c(F)cc(Nc4cc(Cl)nc(N)n4)cc3F)c12 — remaining binding (cell-free assay; competition with immobilised ligand; 0.1 µM): 90%
N#CC(=C(N)Sc1ccc(N)cc1)c1ccccc1C(F)(F)F — remaining signal (cell-free assay; 0.5 µM): 116%
CCN1CCN(Cc2ccc(NC(=O)c3ccc(C)c(/C=C/c4cnc5[nH]ccc5c4OC)c3)cc2C(F)(F)F)CC1 — inhibition (target engagement in cells; inhibitor; chemoproteomics; A-375; 0.5 µM): -18.7%
COc1cc2ncnc(Nc3ccc(Oc4ccccc4)c(C)c3C)c2cc1OC — inhibition (enzyme activity; inhibitor; 1 µM): 0%
Cn1c2c(Cl)c(Cl)ccc2c2cc[nH]c(=O)c21 — ΔTm (thermal stability; DSF; 10 µM): -0.4 °C
N#CCCc1ccc2c(c1)-c1[nH]c3ccc([N+](=O)[O-])cc3c1CC(=O)N2 — remaining signal (cell-free assay; 0.5 µM): 95.1%
CC1(C)NC(=O)c2[nH]c3c(Cl)c(Cl)ccc3c2C1C#N (stereo not shown) — ΔTm (thermal stability; DSF; 10 µM): 0.2 °C
N#CC1(c2ccccn2)CCN(Cc2cc(C(=O)N3CCCC3)c(=O)n3ccccc23)CC1 — remaining binding (cell-free assay; competition with immobilised ligand; 1 µM): 91%
CCN1CCC2(CC1)NC(=O)c1c(c3ccc(Cl)c(Cl)c3n1C)C2C#N (racemic) — ΔTm (thermal stability; DSF; 10 µM): 0 °C
O=C1NC(=O)c2cc(Nc3ccc(F)cc3)c(Nc3ccc(F)cc3)cc21 — remaining signal (cell-free assay; 0.5 µM): 86.1%
Nc1nc(Nc2ccccc2)sc1C(=O)c1c(F)cccc1F — remaining activity (enzyme activity; inhibitor; 10 µM): 72%
CCN1CCN(Cc2ccc(NC(=O)c3ccc(C)c(Oc4ccnc5[nH]ccc45)c3)cc2C(F)(F)F)CC1 — inhibition (target engagement in cells; inhibitor; chemoproteomics; A-375; 5 µM): -51.2%
Cc1ccc(C(=O)Nc2ccc(CN3CCN(C)CC3)c(C(F)(F)F)c2)cc1C#Cc1cnc2cccnn12 — remaining activity (enzyme activity; inhibitor; 23.5 nM): 100%
Cn1c2c(c3ccc(Cl)c(Cl)c31)C(C#N)C1(CCNCC1)NC2=O (racemic) — ΔTm (thermal stability; DSF; 10 µM): 0.5 °C
Cc1ccc(NC(=O)c2ccc(CN3CCN(C)CC3)cc2)cc1Nc1nc(-c2cccnc2)cs1 — remaining signal (cell-free assay; 0.5 µM): 103%
Cn1c2c(Cl)c(Cl)ccc2c2cn[nH]c(=O)c21 — ΔTm (thermal stability; DSF; 10 µM): 0.1 °C
Nc1nc(NC2CCCCC2)sc1C(=O)c1ccccc1 — remaining activity (enzyme activity; inhibitor; 10 µM): 20%
Cc1cc(NC(=O)c2cccc(S(F)(F)(F)(F)F)c2)cc(-n2ccn3nc(-c4cccnc4)cc23)c1 — remaining binding (cell-free assay; competition with immobilised ligand; 1 µM): 86.8%
FC(F)(F)Oc1cccc(-c2cnc3ccc(-c4ccncc4)nn23)c1 — activity vs control (enzyme activity; inhibitor; radiometric; 1 µM): 105%
O=C(N[C@H]1CCCCC/C=C\C2C[C@@]2(C(=O)O)NC(=O)[C@@H]2C[C@@H](Oc3ccncc3)CN2C1=O)OC1CCCC1 (stereo partly shown) — remaining binding (binding; competition with immobilised ligand; 1 µM): 69%
O=C(Nc1cnn(-c2csc(C(=O)NC3COC3)c2)c1)Nc1ccccc1Cl — remaining activity (enzyme activity; inhibitor; 5 µM): 92.8%
Nc1cnc(N2CCc3cc(S(=O)(=O)Nc4c(F)cc(Cl)cc4F)cc(N4CCCC4=O)c32)nc1 — remaining binding (cell-free assay; competition with immobilised ligand; 1 µM): 91%
Oc1cccc(-c2nc(N3CCOCC3)c3oc4ncccc4c3n2)c1 — remaining activity (enzyme activity; inhibitor; 10 µM): 112%
